# Screening results deposited in PubChem by The Scripps Research Institute Molecular Screening Center.
# procasp3 activ: procaspase-3 (human) activation | P42574 | recombinant procaspase-3 D3A, Ac-DEVD-pNA absorbance 405 nm | activation, % at 8.5 µM | 330,000 compounds, 0.11% hits | AID 463141;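 active = activation above the mean of all tested compounds plus 3 SD, cut at about 21% in these data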;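 also: 0% = DMSO alone and 100% = DMSO wells spiked with extra 5 µM PC-3 D3A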
# Target sequence (P42574 whole entry D9A/D28A/D175A): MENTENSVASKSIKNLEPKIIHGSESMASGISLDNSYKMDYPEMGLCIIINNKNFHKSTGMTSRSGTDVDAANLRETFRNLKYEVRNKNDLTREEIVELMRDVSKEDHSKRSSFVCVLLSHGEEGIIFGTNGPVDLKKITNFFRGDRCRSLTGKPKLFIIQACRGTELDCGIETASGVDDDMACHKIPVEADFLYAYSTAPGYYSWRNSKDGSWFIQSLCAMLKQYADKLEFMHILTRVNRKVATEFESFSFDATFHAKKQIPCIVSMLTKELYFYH
#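 Assay system – Procaspase-3 D3A mutant · Benchmarks – DMSO low control, extra-enzyme high control · Technique – 405 nm absorbance of p-nitroaniline, reads at 0 and 120 min · Doses – 8.5 µM nominal · Measure – % activation between DMSO and enzyme-spiked controls · Also added – Ac-DEVD-pNA chromogenic peptide substrate · Schedule – 1 h compound preincubation, 2 h substrate hydrolysis at 25 °C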
# proCasp7 act: activates human procaspase-7, counter-screen for procaspase-3 activators | 330,000 compounds, 0.093% hits | activation, % at 8.5 µM | P55210 | recombinant procaspase-7, Ac-DEVD-pNA absorbance 405 nm; D23A/D198A/D206A triple mutant, cannot self-cleave; scale: DMSO 0, 5 µM enzyme 100;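 active = percent activation above the screen-wide mean plus 3 SD, cut at about 25% in these data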
# Target sequence (P55210 whole entry D23A/D198A/D206A): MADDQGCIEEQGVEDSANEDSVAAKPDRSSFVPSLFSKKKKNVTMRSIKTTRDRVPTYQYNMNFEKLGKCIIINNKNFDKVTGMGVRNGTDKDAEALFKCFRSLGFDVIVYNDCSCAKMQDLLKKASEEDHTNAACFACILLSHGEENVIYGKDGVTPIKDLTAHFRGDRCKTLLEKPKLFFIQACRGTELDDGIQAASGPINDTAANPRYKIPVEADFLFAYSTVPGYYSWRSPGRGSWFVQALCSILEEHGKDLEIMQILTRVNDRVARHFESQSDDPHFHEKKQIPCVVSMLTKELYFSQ
#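 Detection: p-Nitroaniline absorbance at 405 nm, read at 0 and 120 min; system: Uncleavable procaspase-7 mutant enzyme; evaluation: % activation from two-timepoint absorbance difference, scaled to controls; times: 1 h enzyme–compound preincubation and 2 h substrate reaction, both 25 °C; buffer or medium: Zinc-free HEPES pH 7.4 with 300 mM NaCl, 0.01% Triton X-100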
# bovine MsrA act: bovine methionine sulfoxide reductase A activation; purified bovine MsrA, absorbance read-out; activation, % at 10.6 µM; 360,000 compounds, 0.3% hits; in the data active = activation above about 7.5%;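 also: 0% = vehicle and 100% = reference activator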
# MsrA inhibitor: inhibits bovine methionine sulfoxide reductase A | inhibition, % at 15.5 µM | 360,000 compounds, 0.75% hits | purified bovine MsrA, absorbance read-out; in the data active = inhibition above about 4.5%;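 also: 0% = vehicle wells with enzyme and 100% = reference inhibitor wells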
# proCasp7 act trip: counter-screen: procaspase-7 (human) activation in triplicate. shares compounds with procasp3 activ. recombinant procaspase-7, Ac-DEVD-pNA absorbance; asp23/198/206-to-Ala mutant, cannot self-cleave. activation, % at 8.5 µM. 210 tested, under 10 active;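 active = mean activation above a set limit taken from an earlier procaspase-7 screen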;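 also: 0% = DMSO wells and 100% = DMSO plus 5 µM procaspase-7 enzyme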
# proCasp3 confirm: procaspase-3 (human) activation, confirmed; 210 compounds, 10% hits; AID 488954; recombinant PC-3 D3A, Ac-DEVD-pNA absorbance 405 nm; 100% is higher-enzyme control; shares compounds with procasp3 activ; activation, % at 8.5 µM;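 active = mean activation above a set limit carried over from the earlier primary screen, cut at about 22% in these data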
# Numbers without * were called inactive; · = not tested or not shown. This is a sample that favours compounds with a hit; in the whole collection about 1.2% have one here.
SMILES,procasp3 activ,proCasp7 act,bovine MsrA act,MsrA inhibitor,proCasp7 act trip,proCasp3 confirm
COC(=O)C1=CN(CC2CCCO2)C=C(C(=O)OC)C1c1ccccc1C(F)(F)F (stereo not given),23*,15,3,-1,-20,-11
CCCCCCCCN1[C@@H](CC(=O)O)c2ccc(C(F)(F)F)cc2S1(=O)=O,40*,-1,1,-1,1,3
OCCOc1cccc(CN2CCC(CO)(CCOc3ccccc3)CC2)c1,25*,6,0,0,2,5
CCCn1c2ccccc2c2nnc(SCC(=O)Nc3nnc(CC(=O)OCC)s3)nc21,84*,8,-2,0,3,4
O=C(NN1C(=O)C2C3C=CC(C3)C2C1=O)c1cccc(Cl)c1 (stereo not given),24*,-8,2,-2,4,3
Nc1ccn([C@@H]2O[C@H](C(=O)N3CCN(CCO)CC3)[C@@H](O)[C@H]2O)c(=O)n1,·,·,·,0,·,·
Cn1c(N)c(S(=O)(=O)NCc2ccccc2)c(=O)n(C)c1=O,10,1,-4,0,·,·
COc1ccc(Cl)cc1NC(=O)NCC1CCN(Cc2cc(C)ccc2C)CC1,1,4,0,0,·,·
N#Cc1c(-c2ccccc2Cl)c2c([nH]c1=O)-c1ccccc1OC2,26*,4,-3,-1,-21,-14
CC(=O)Nc1nc(C)c(C(C)=O)s1,25*,-12,-1,1,4,4
Cc1c(CCC(=O)NC2CC2)c(=O)oc2cc(O)ccc12,23*,17,-4,2,-21,-13
CCOC(=O)c1ccc(OCC(=O)c2ccc(O)cc2O)cc1,-2,7,-3,4,·,·
Cc1c(C)c2ccc(OC(C)C(=O)NCc3ccccn3)cc2oc1=O (stereo not given),23*,-7,-2,1,2,6
Cn1cc(/C=N/NC(=O)c2ccc(C#N)cc2F)c2ccccc21,-1,0,-3,3,·,·
Cc1ccc(N2CCN(CC(O)COc3ccccc3)CC2)cc1 (stereo not given),28*,6,-7,-1,3,2
Cc1cc(C(=O)N/N=C/c2c3ccccc3cc3ccccc23)n[nH]1,-12,-17,-1,1,·,·
Cc1ccc2cc(C#N)c(NCCNC(=O)C3CC3)nc2c1C,23*,21,-1,1,-23,-13
C=C(C)CSc1nnc2n(N)c(=O)c3ccccc3n12,22*,5,-1,1,0,4
CCN1C(=O)N(S(=O)(=O)C(F)(F)F)[C@@H](c2ccccc2)C(C(=O)OC)=C1C,4,11,-7,0,·,·
O=C(N/N=C/c1ccco1)c1cc(=O)[nH]c2ccccc12,-7,-2,-5,2,·,·
CCOc1ccc(C(=O)C[n+]2ccc(C(=O)NCc3ccccc3)cc2)cc1,33*,7,-3,0,5,7
CC(=O)O[C@H]1C=C[C@@H](C#Cc2ccc(C(C)(C)C)cc2)O[C@@H]1COC(=O)Nc1ccccc1,·,·,·,0,·,·
COc1cccc2cc(-c3cc(=O)oc4cc(C)c(OCC(C)=O)cc34)oc12,2,-4,-7,0,·,·
O=C1N=C(N2CCN(c3ccccc3)CC2)S/C1=C/c1cccs1,3,1,-6,2,·,·
O=C1N=C(N2CCCCC2)S/C1=C\c1ccncc1,-14,4,-3,2,·,·
SMILES,procasp3 activ,proCasp7 act,bovine MsrA act,MsrA inhibitor,proCasp7 act trip,proCasp3 confirm
C(=N\Nc1nc2ccccc2[nH]1)/c1cccs1,-3,5,-1,1,·,·
O=C(NCc1ccccc1)[C@@H]1CCCN1C(=O)[C@H]1CCCN1C(=O)c1ccc(F)cc1F,·,·,·,0,·,·
Brc1ccc(-c2nn3c(-c4ccco4)nnc3s2)o1,23*,-4,-3,2,-17,-12
CCCN1CCCCC(NC(=O)COCc2ccccc2)C1=O (stereo not given),·,·,·,1,·,·
O=c1[nH]c(N/N=C\c2ccc(F)cc2)nc2ccccc12,30*,22,-6,1,1,-1
CC1(C)CC(=O)C2=C(C1)c1c(ccc3ccccc13)NC2c1ccc(Br)o1 (stereo not given),29*,16,-3,-1,31*,4
O=C(NC12CC3CC(CC(C3)C1)C2)N(Cc1ccccc1)Cc1ccncc1,59*,7,0,1,4,7
CC(=O)C1=C(C)N(Cc2ccc(F)cc2)C(=S)NC1c1ccc(Br)cc1 (stereo not given),·,·,·,0,·,·
CCOC(=O)C1(CCCc2ccccc2)CCN(C(=O)c2cc(C)nn2CC)CC1,23*,-11,1,-1,3,5
Cc1ccc(S(=O)(=O)c2c(N)n(Cc3ccco3)c3nc4ccccc4nc23)cc1,0,-3,-2,1,·,·
O=C(N/N=C/c1ccc(O)cc1O)c1ccc(CN2C(=O)c3cccc4cccc2c34)cc1,23*,24,-6,4,12,21
Cc1c(CC(=O)NCC(=O)N[C@H](Cc2ccccc2)C(=O)O)c(=O)oc2cc(O)ccc12,25*,19,7,2,-21,-13
COC(=O)[C@]12C[C@H](CC(=O)NCc3ccc(C)o3)C(=O)N(Cc3ccccc3)C1=C[C@H](C(C)(C)C)O[C@@H]2C,·,·,·,0,·,·
Cc1cc(C)cc(C(=O)Nc2c3c(nn2C(C)(C)C)CS(=O)(=O)C3)c1,22*,2,-2,0,0,5
Cc1c(C#N)c(=O)oc2ccc3ccccc3c12,26*,19,0,0,-22,-12
O=C(Cc1c(O)c2ccccc2[nH]c1=O)NC1CCCCCCC1,22*,-7,0,1,0,7
COC(=O)[C@]1(Cc2ccccc2)NC=C(C(=O)c2ccccc2)[C@@H]1c1cccs1,·,·,·,1,·,·
COc1ccc(/C=N/Nc2cc(C)nc(N3CCOCC3)n2)cc1OC,-7,11,1,3,·,·
CCCCNC(=O)C[C@H]1C[C@@]2(C(=O)OC)C(=C[C@H](C(C)(C)C)O[C@@H]2C)N(Cc2ccccc2)C1=O,·,·,·,0,·,·
CCCCCNc1nc(N2CCCC2)c2c(c1C#N)CCN(C)C2,-3,-11,-1,1,·,·
CC(C)(C)OC(=O)N1CCC2CCN(S(C)(=O)=O)CC21 (stereo not given),·,·,·,0,·,·
COc1ccc(C2=C/C(=C\c3cccc(OC(C)=O)c3)C(=O)O2)cc1,35*,-13,-12,0,-34,-13
O=c1cc(-c2ccc(O)cc2)oc2c(C3O[C@H](CO)[C@@H](O)[C@H](O)[C@H]3O)c(O)cc(O)c12 (stereo not given in full),8,-5,1,4,·,·
